{
  "source": "ChEMBL document CHEMBL1949639",
  "about": "“New losartan-hydrocaffeic acid hybrids as antihypertensive-antioxidant dual drugs: Ester, amide and amine linkers” (2012)",
  "key": {"[1]": {"experiment": "Antioxidant activity assessed as trolox equivalent of ABTS radical scavenging activity relative to control", "type": "functional", "how_it_was_run": "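Metmyoglobin/H2O2 oxidation of ABTS to its radical, read as absorbance at 600 nm in 96-well format. Samples taken from K2CO3-solubilised stocks diluted in PBS. Activity expressed as TEAC: the concentration (mM) giving the same percentage change in ABTS radical absorbance as 1 mM Trolox.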"}, "[2]": {"experiment": "Antihypertensive activity against angiotensin-2-induced cell contraction in Wistar rat VSMC assessed as changes in planar cell surface area after 30 mins by planimetric technique", "type": "functional", "how_it_was_run": "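VSMC from thoracic aortas of Wistar rats, collagenase-digested, grown in DMEM/Ham's F-12 with 10% foetal calf serum at 37 °C, 5% CO2, used at passages 3–5. Cells in Tris-glucose buffer pH 7.45 with angiotensin II plus compound, […], for 30 min. Photographed at 0 and 30 min, planar surface area by planimetry. 4–8 cells per experiment, mean of 5 experiments gives percent inhibition of contraction.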"}, "[3]": {"test_system": "Rattus norvegicus", "experiment": "Antihypertensive activity in Wistar rat assessed as decrease of L-NAME-induced systolic arterial pressure at 20 mg/kg, po administered with drinking water qd for 3 days by sphygmomanometer", "type": "functional, Artery", "conditions": "dose 30 mg/kg, in the assay text read “30 mg/kg” for “20 mg/kg”", "how_it_was_run": "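Two-month-old male Wistar rats received L-NAME in drinking water (20 mg/kg/day). After one week, losartan (20 mg/kg/day) or hybrids (30 mg/kg/day) were given daily in drinking water for three days. At least six animals per group. Arterial pressure measured in conscious rats by tail-cuff sphygmomanometer.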"}},
  "data": [
    {"smiles": "CC(C)(C)c1cc(C(=O)O)cc(C(C)(C)C)c1O", "values": [
      {"measurement": "Ratio", "setting": "[1]", "value": 0.181}
    ]},
    {"smiles": "CCCCc1nc(Cl)c(CNCCCc2ccc(O)c(O)c2)n1Cc1ccc(-c2ccccc2-c2nn[nH]n2)cc1", "values": [
      {"measurement": "inhibition (INH)", "setting": "[2]", "value": 92, "unit": "%"},
      {"measurement": "Ratio", "setting": "[1]", "value": 0.13}
    ]},
    {"smiles": "O=C(O)c1ccc(O)c(O)c1", "values": [
      {"measurement": "Ratio", "setting": "[1]", "value": 0.153}
    ]},
    {"smiles": "CCCCc1nc(Cl)c(C(=O)NCCCc2ccc(O)c(O)c2)n1Cc1ccc(-c2ccccc2-c2nn[nH]n2)cc1", "values": [
      {"measurement": "Activity", "setting": "[3]", "value": 1, "unit": "mmHg"},
      {"measurement": "inhibition (INH)", "setting": "[2]", "value": 93, "unit": "%"},
      {"measurement": "Ratio", "setting": "[1]", "value": 0.17}
    ]},
    {"smiles": "CCCCc1nc(Cl)c(C(=O)O)n1Cc1ccc(-c2ccccc2-c2nn[nH]n2)cc1", "values": [
      {"measurement": "Ratio", "setting": "[1]", "value": 0.03}
    ]},
    {"smiles": "COc1cc(C(=O)O)cc(OC)c1O", "values": [
      {"measurement": "Ratio", "setting": "[1]", "value": 1.07}
    ]},
    {"smiles": "CCCCc1nc(Cl)c(CNC(=O)CCc2ccc(O)c(O)c2)n1Cc1ccc(-c2ccccc2-c2nn[nH]n2)cc1", "values": [
      {"measurement": "Activity", "setting": "[3]", "value": 13, "unit": "mmHg"},
      {"measurement": "inhibition (INH)", "setting": "[2]", "value": 90, "unit": "%"},
      {"measurement": "Ratio", "setting": "[1]", "value": 0.27}
    ]},
    {"smiles": "COc1cc(C(=O)O)ccc1O", "values": [
      {"measurement": "Ratio", "setting": "[1]", "value": 0.202}
    ]},
    {"smiles": "CCCCc1nc(C(=O)OCCCc2ccc(O)c(O)c2)c(Cl)n1Cc1ccc(-c2ccccc2-c2nn[nH]n2)cc1", "values": [
      {"measurement": "Activity", "setting": "[3]", "value": 14, "unit": "mmHg"},
      {"measurement": "inhibition (INH)", "setting": "[2]", "value": 95, "unit": "%"},
      {"measurement": "Ratio", "setting": "[1]", "value": 0.24}
    ]},
    {"smiles": "CC(C)(C)c1cc(CC(=O)O)cc(C(C)(C)C)c1O", "values": [
      {"measurement": "Ratio", "setting": "[1]", "value": 1.06}
    ]},
    {"smiles": "CCCCc1nc(Cl)c(COC(=O)CCc2ccc(O)c(O)c2)n1Cc1ccc(-c2ccccc2-c2nnn[nH]2)cc1", "values": [
      {"measurement": "Activity", "setting": "[3]", "value": 29, "unit": "mmHg"},
      {"measurement": "inhibition (INH)", "setting": "[2]", "value": 94, "unit": "%"},
      {"measurement": "Ratio", "setting": "[1]", "value": 0.31}
    ]},
    {"smiles": "CCCCc1nc(Cl)c(C(=O)OCCCc2ccc(O)c(O)c2)n1Cc1ccc(-c2ccccc2-c2nn[nH]n2)cc1", "values": [
      {"measurement": "Activity", "setting": "[3]", "value": 9, "unit": "mmHg"},
      {"measurement": "inhibition (INH)", "setting": "[2]", "value": 88, "unit": "%"},
      {"measurement": "Ratio", "setting": "[1]", "value": 0.1}
    ]},
    {"smiles": "O=C(O)CCc1ccc(O)c(O)c1", "note": "[DIHYDROCAFFEIC ACID]", "values": [
      {"measurement": "inhibition (INH)", "setting": "[2]", "value": 85, "unit": "%"},
      {"measurement": "Ratio", "setting": "[1]", "value": 0.36}
    ]},
    {"smiles": "O=C(O)/C=C/c1ccc(O)c(O)c1", "values": [
      {"measurement": "Ratio", "setting": "[1]", "value": 0.2}
    ]},
    {"smiles": "CC[C@H](C)[C@H](NC(=O)[C@H](Cc1ccc(O)cc1)NC(=O)[C@@H](NC(=O)[C@H](CCCNC(=N)N)NC(=O)[C@@H](N)CC(=O)O)C(C)C)C(=O)N[C@@H](Cc1cnc[nH]1)C(=O)N1CCC[C@H]1C(=O)N[C@@H](Cc1ccccc1)C(=O)O", "note": "[ANGIOTENSIN II]", "values": [
      {"measurement": "inhibition (INH)", "setting": "[2]", "value": 82, "unit": "%"}
    ]},
    {"smiles": "CCCCc1nc(Cl)c(CO)n1Cc1ccc(-c2ccccc2-c2nnn[nH]2)cc1", "note": "[LOSARTAN]", "values": [
      {"measurement": "Activity", "setting": "[3]", "value": 13, "unit": "mmHg"},
      {"measurement": "inhibition (INH)", "setting": "[2]", "value": 93, "unit": "%"},
      {"measurement": "Ratio", "setting": "[1]", "value": 0.03}
    ]}
  ]
}
